Test results reported in ChEMBL document CHEMBL1123632, “Cardiotonic agents. 7. Inhibition of separated forms of cyclic nucleotide phosphodiesterase from guinea pig cardiac muscle by 4,5-dihydro-6-[4-(1H-imidazol-1-yl)phenyl]-3(2H)-pyridazinones and related compounds. Structure-activity relationships and correlation with in vivo positive inotropic …” (J Med Chem, 1987).
Values joined by “and” are separate entries in the source; they are usually repeats but may differ in a detail not shown here. Equal values may be shown once.

Assays:
Canis familiaris = species: Canis familiaris; experiment: Effective dose required to increase myocardial contractility in dog.; type: functional; conditions: Canis lupus familiaris, Myocardium
Method in brief: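 Anesthetized mongrel dogs (either sex): pentobarbital 35 mg/kg iv, then 5 mg kg⁻¹ h⁻¹ infusion. After 30-min control, compound in saline or dilute HCl/NaOH diluted with saline given iv over 1 min, cumulative half-log doses (typically four to six), 10–30 min apart.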

[1] = biological target: T1, cGMP-dependent 3',5'-cyclic phosphodiesterase (Homo sapiens, UniProt O00408); experiment: Inhibition of cGMP PDE II enzyme in guinea pig at 1E-5M concentration; conditions: Cavia porcellus; target entry is the homologue from another species
[2] = biological target: T1, cGMP-dependent 3',5'-cyclic phosphodiesterase; experiment: Inhibition of cGMP PDE II enzyme in guinea pig at 10e-4 M; conditions: Cavia porcellus, target entry is the homologue from another species
[3] = biological target: T1, cGMP-dependent 3',5'-cyclic phosphodiesterase; experiment: Inhibitory concentration against cGMP PDE II enzyme in guinea pig; set-up: species or system Cavia porcellus; conditions: target entry is the homologue from another species
Phosphodiesterase 3 [4] = biological target: T2, Phosphodiesterase 3 (Homo sapiens, UniProt Q14432+Q13370); experiment: Inhibitory concentration against cAMP PDE III enzyme in guinea pig; type: protein assay, Cavia porcellus; conditions: target entry is the homologue from another species
Phosphodiesterase 3 [5] = biological target: T2, Phosphodiesterase 3; experiment: Inhibition of cAMP PDE III enzyme in guinea pig at 1E-4M concentration.; type: protein assay; conditions: Cavia porcellus; target entry is the homologue from another species
Phosphodiesterase 3 [6] = biological target: T2, Phosphodiesterase 3; experiment: Inhibition of cAMP PDE III enzyme in guinea pig at 1E-5M concentration; type: protein assay; conditions: Cavia porcellus; target entry is the homologue from another species
Phosphodiesterase 1 [7] = biological target: T3, Phosphodiesterase 1 (Homo sapiens, UniProt P54750+Q01064+Q14123); experiment: Inhibition of cAMP PDE I enzyme in guinea pig at 1E-4M concentration.; type: protein assay; conditions: Cavia porcellus; target entry is the homologue from another species
Phosphodiesterase 1 [8] = biological target: T3, Phosphodiesterase 1; experiment: Inhibition of cAMP PDE I enzyme in guinea pig at 1E-5M concentration; type: protein assay; conditions: Cavia porcellus; target entry is the homologue from another species
Phosphodiesterase 1 [9] = biological target: T3, Phosphodiesterase 1; experiment: Inhibition of cGMP PDE I enzyme in guinea pig at 1E-4M concentration; type: protein assay; conditions: Cavia porcellus; target entry is the homologue from another species
Phosphodiesterase 1 [10] = biological target: T3, Phosphodiesterase 1; experiment: Inhibition of cGMP PDE I enzyme in guinea pig at 1E-5M concentration; type: protein assay; conditions: Cavia porcellus; target entry is the homologue from another species
[11] = biological target: T1, cGMP-dependent 3',5'-cyclic phosphodiesterase; experiment: Inhibitory concentration against cAMP PDE II enzyme in guinea pig; set-up: species or system Cavia porcellus; conditions: target entry is the homologue from another species
[12] = biological target: T1, cGMP-dependent 3',5'-cyclic phosphodiesterase; experiment: Inhibition of cAMP PDE II enzyme in guinea pig at 1E-5M concentration; conditions: Cavia porcellus; target entry is the homologue from another species
[13] = Ratio of IC50 values for PDE III and PDE I.
[14] = Ratio of IC50 values for PDE III and PDE II.
PDE I (Cavia porcellus) [15] = experiment: Inhibitory concentration against cAMP PDE I enzyme in guinea pig
PDE I (Cavia porcellus) [16] = experiment: Inhibitory concentration against cGMP PDE I enzyme in guinea pig
PDE II (Cavia porcellus) = experiment: Inhibition of cAMP PDE II enzyme in guinea pig at 1E-4M concentration.
Phosphodiesterase 1 [17] = biological target: T3, Phosphodiesterase 1; experiment: Inhibition of cAMP PDE I enzyme in guinea pig at 1E-4M; type: protein assay; conditions: Cavia porcellus; target entry is the homologue from another species
Phosphodiesterase 1 [18] = biological target: T3, Phosphodiesterase 1; experiment: Inhibition of cGMP PDE I enzyme in guinea pig at 1E-4M; type: protein assay; conditions: Cavia porcellus; target entry is the homologue from another species
[19] = biological target: T1, cGMP-dependent 3',5'-cyclic phosphodiesterase; experiment: Inhibition of cAMP PDE II enzyme in guinea pig at 1E-4M; conditions: Cavia porcellus; target entry is the homologue from another species
[20] = biological target: T1, cGMP-dependent 3',5'-cyclic phosphodiesterase; experiment: Inhibition of cGMP PDE II enzyme in guinea pig at 1E-4M; conditions: Cavia porcellus; target entry is the homologue from another species
Phosphodiesterase 3 [21] = biological target: T2, Phosphodiesterase 3; experiment: Inhibition of cAMP PDE III enzyme in guinea pig at 1E-4M; type: protein assay; conditions: Cavia porcellus; target entry is the homologue from another species
Phosphodiesterase 1 [22] = biological target: T3, Phosphodiesterase 1; experiment: Inhibitory concentration against cAMP PDE I enzyme in guinea pig; type: protein assay, Cavia porcellus; conditions: target entry is the homologue from another species
Phosphodiesterase 1 [23] = biological target: T3, Phosphodiesterase 1; experiment: Inhibitory concentration against cGMP PDE I enzyme in guinea pig; type: protein assay, Cavia porcellus; conditions: target entry is the homologue from another species
[24] = biological target: T1, cGMP-dependent 3',5'-cyclic phosphodiesterase; experiment: Inhibition of cGMP PDE II enzyme in guinea pig at 1E-4M concentration; conditions: Cavia porcellus; target entry is the homologue from another species
[25] = biological target: T1, cGMP-dependent 3',5'-cyclic phosphodiesterase; experiment: Inhibition of PDE II enzyme in guinea pig; set-up: species or system Cavia porcellus; conditions: target entry is the homologue from another species

T1 sequence (O00408 whole entry): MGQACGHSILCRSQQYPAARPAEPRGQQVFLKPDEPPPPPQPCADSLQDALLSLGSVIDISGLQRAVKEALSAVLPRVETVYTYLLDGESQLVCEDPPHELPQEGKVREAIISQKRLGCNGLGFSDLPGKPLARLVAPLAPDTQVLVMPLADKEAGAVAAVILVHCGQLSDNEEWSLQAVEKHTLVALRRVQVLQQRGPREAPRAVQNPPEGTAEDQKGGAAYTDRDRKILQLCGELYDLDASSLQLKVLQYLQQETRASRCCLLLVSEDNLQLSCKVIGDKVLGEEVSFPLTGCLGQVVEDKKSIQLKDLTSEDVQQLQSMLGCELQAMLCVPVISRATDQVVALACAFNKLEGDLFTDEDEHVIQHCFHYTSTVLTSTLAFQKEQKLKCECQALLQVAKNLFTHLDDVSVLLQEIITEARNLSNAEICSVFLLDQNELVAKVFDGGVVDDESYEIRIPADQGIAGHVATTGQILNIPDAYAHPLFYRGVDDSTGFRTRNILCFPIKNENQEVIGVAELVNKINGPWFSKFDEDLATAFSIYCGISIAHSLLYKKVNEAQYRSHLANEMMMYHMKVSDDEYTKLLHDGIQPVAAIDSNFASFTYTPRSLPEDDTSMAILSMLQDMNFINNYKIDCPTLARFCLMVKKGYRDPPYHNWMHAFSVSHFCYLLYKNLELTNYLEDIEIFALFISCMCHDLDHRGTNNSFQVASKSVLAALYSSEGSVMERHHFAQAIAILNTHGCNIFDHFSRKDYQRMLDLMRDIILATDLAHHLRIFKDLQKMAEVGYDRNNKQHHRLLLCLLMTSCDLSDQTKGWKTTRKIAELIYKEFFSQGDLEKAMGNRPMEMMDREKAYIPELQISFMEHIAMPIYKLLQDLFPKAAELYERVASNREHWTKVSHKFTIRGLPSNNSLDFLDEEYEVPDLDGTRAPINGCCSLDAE

inhibition [1] [%] | IC50 (Phosphodiesterase 3 [4]) [µM] | inhibition (Phosphodiesterase 3 [5]) [%] | inhibition (Phosphodiesterase 3 [6]) [%] | inhibition (Phosphodiesterase 1 [7]) [%] | inhibition (Phosphodiesterase 1 [8]) [%] | inhibition (Phosphodiesterase 1 [9]) [%] | inhibition (Phosphodiesterase 1 [10]) [%] | inhibition [12] [%] | inhibition (PDE II (Cavia porcellus)) [%] | inhibition [19] [%] | inhibition [20] [%] | IC50 (Phosphodiesterase 1 [22]) [µM] | IC50 (Phosphodiesterase 1 [23]) [µM] | SMILES | ED50 (Canis familiaris) [mg/kg] | further results
4 | 2.3 | 64 | 57 | 16 | 1 | 18 | 0 | 8 | 19 | – | – | – | – | Cc1nccn1-c1ccc(C2=NNC(=O)CC2)cc1 | 0.3 | inhibition [2]: 22%; IC50 [3]: 380 µM; IC50 [11]: 420 µM; Ratio [13]: 2.9; Ratio [14]: 5.4; IC50 (PDE I (Cavia porcellus) [15]): 790 µM; IC50 (PDE I (Cavia porcellus) [16]): 530 µM
7 | – | – | 69 | – | 3 | – | 9 | 5 | – | 18 | 23 | – | – | CC1CC(O)=NN=C1c1ccc(-n2ccnc2)cc1 (centres undefined) [CI-930] | 0.013 | inhibition (Phosphodiesterase 1 [17]): 9%; inhibition (Phosphodiesterase 1 [18]): 12%
7 | – | 51 | 33 | – | 7 | – | 6 | 6 | 20 | – | 24 | – | – | O=C1CCC(c2ccc(-n3cncn3)cc2)=NN1 | – | –
7 | 43 | – | 25 | – | 0 | – | 2 | 15 | – | 27 | 26 | > 1000 | > 1000 | CC1CC(c2ccc(-n3ccnc3)cc2)=NNC1=O (centres undefined) | 1 | inhibition (Phosphodiesterase 1 [17]): 8%; inhibition (Phosphodiesterase 1 [18]): 8%; inhibition (Phosphodiesterase 3 [21]): 63%
11 | 7.2 | 80 | 56 | 17 | 4 | 15 | 6 | – | – | – | – | 660 | 580 | Oc1ccc(-c2ccc(-n3ccnc3)cc2)nn1 | 0.11 | inhibition [24]: 27%
– | – | – | – | – | – | – | – | – | – | – | – | > 1000 | > 1000 | Nc1cc(-c2ccncc2)c[nH]c1=O [INAMRINONE] | – | IC50 [11]: 720 µM and 580 µM
7 | – | 76 | 57 | 8 | 3 | 10 | 3 | 4 | – | 17 | 20 | – | – | O=C1CCC(c2ccc(-n3ccnc3)cc2)=NN1 [IMAZODAN] | 0.045 | –
10 | 22 | 64 | 41 | 20 | 6 | 28 | 7 | 13 | 44 | – | – | – | – | Nc1cc(-c2ccc(-n3ccnc3)cc2)nnc1O | 0.3 | inhibition [24]: 51%; IC50 [25]: 110 µM; IC50 [3]: 88 µM; Ratio [13]: < 44; Ratio [14]: 200; IC50 (PDE I (Cavia porcellus) [15]): > 500 µM; IC50 (PDE I (Cavia porcellus) [16]): > 500 µM
